Experimental data collected from several papers.
Lines come from different studies, so protocols differ.
Organism: Staphylococcus aureus
Read-out: microbial growth

| SMILES | test | system | conditions | MIC |
| --- | --- | --- | --- | --- |
| O=C(O)CN1C(=O)/C(=C/c2ccc(-c3ccc(N(c4ccccc4)c4ccccc4)cc3)c3ccccc23)NC1=S | broth dilution | ATCC25923 |  | > 1000 µg/mL |
| C/C=C(\C)c1cc(O)c(C)c(OC(=O)c2c(C)c(Cl)c(O)c(Cl)c2O)c1 | broth dilution | 6917 |  | 8 µg/mL |
| Clc1ccc(C2(c3ccc(-c4cn[nH]c4)cc3)CCNCC2)cc1 |  | NCTC8325 |  | > 30 µM |
| CC(C)Oc1c(NC(=O)c2ccc(NC(=O)[C@H](CC(N)=O)NC(=O)c3ccc(NC(=O)C(C)Oc4ccccc4)cc3)cc2)ccc(C(=O)Nc2ccc(C(=O)O)cc2)c1O (stereo partly shown) |  | ATCC29213 |  | > 64 µg/mL |
| COc1cccc(-c2nc3ccccc3n2Cc2ccccc2)c1 | broth dilution | ATCC29213 MSSA |  | 256 µg/mL |
| COc1c(C)c(OC(C)=O)c(C)c(O)c1C(=O)/C=C/c1ccccc1 | broth dilution | ATCC25923 |  | 2500 µg/mL |
| Cc1ccc2nc(-c3ccc([N+](=O)[O-])cc3)n(Cc3ccc(Cl)cc3)c2c1 | broth dilution | ATCC29213 MSSA |  | 8 µg/mL |
| O=C1NC(=S)S/C1=C\c1ccc(-c2ccc(N(c3ccccc3)c3ccccc3)cc2)c2ccccc12 | broth dilution | ATCC43300 |  | 1000 µg/mL |
| CC(C)Oc1c(NC(=O)c2ccc(NC(=O)[C@H](CC(N)=O)NC(=O)c3ccc(NC(=O)c4ccc(C#N)cc4)cc3)cc2)ccc(C(=O)N[C@@H]2CONC2=O)c1O |  | ATCC29213 |  | > 64 µg/mL |
| COc1cccc(OC)c1C(=O)N[C@@H]1C(=O)N2[C@@H]1SC(C)(C)[C@@H]2C(=O)O |  | 147 | clinical isolate | 6.25 µM |
| CC(=O)NC[C@H]1CN(c2ccc(N3CCOCC3)c(F)c2)C(=O)O1 | broth dilution | MRSA NRS384 USA300 | drug-resistant strain | 2 µg/mL |
| CO[C@H]1[C@H](O[C@H]([C@H]2O[C@@H](n3ccc(=O)[nH]c3=O)[C@H](O)[C@@H]2O)[C@H](NCCCNC(=O)[C@H](CC(C)C)NC(=O)[C@@H](NC(=O)N[C@H](C(=O)O)C(C)C)[C@@H]2CCNC(=N)N2)C(=O)O)O[C@H](CN)[C@H]1O |  | NEWMAN |  | > 80 µg/mL |
| CCCN/C(=N/C)c1ccc(NC(=O)c2ccc(C(=O)Nc3ccc(/C(=N\C)NCCC)cc3)cc2)cc1 |  |  |  | 16 µg/mL |
| COC(=O)c1cc(Sc2ccc(NC(=O)Nc3ccc(Cl)c(C(F)(F)F)c3)cc2)ccn1 |  | NCTC8325 | 24 h | 3 µM |
| Cc1c(CN(C)C(=O)/C=C/c2cnc3c(c2)CC(NC(=O)OC(C)(C)C)C(=O)N3)oc2ccccc12 (stereo not shown) | broth dilution | ATCC29213 |  | 0.016 µg/mL |
| CS(=O)(=O)CCNCc1ccc(-c2ccc3ncnc(Nc4ccc(OCc5cccc(F)c5)c(Cl)c4)c3c2)o1 |  | NCTC8325 |  | > 30 µM |
| Cc1ccc2nc(-c3ccc([N+](=O)[O-])cc3)[nH]c2c1 | broth dilution | ATCC29213 MSSA |  | 128 µg/mL |
| CCCCCCC#Cc1cncc(-c2nnc(SCc3ccc(Cl)cc3)n2C)c1 |  | MRSA | drug-resistant strain | ≥ 20 µg/mL |
| CC1(C)S[C@@H]2[C@H](NC(=O)[C@H](N)c3ccccc3)C(=O)N2[C@H]1C(=O)O | broth dilution | MRSA |  | 32 µg/mL |
| CCN(CC)CCNC(=O)c1c(C)[nH]c(/C=C2\C(=O)Nc3ccc(F)cc32)c1C |  | NCTC8325 |  | > 30 µM |

| SMILES | test | system | conditions | MIC |
| --- | --- | --- | --- | --- |
| Clc1ccc(-c2nc3ccccc3[nH]2)c(Cl)c1 | broth dilution | ATCC29213 MSSA |  | 128 µg/mL |
| C/C=C(\C)c1cc(OC(=O)c2c(O)c(C)c(O)c(Cl)c2/C(C)=C/C)c(C)c(O)c1C(=O)O | broth dilution | MRSA |  | 64 µg/mL |
| Cc1ccc(C)n1-c1ccc(C(=O)NNC=O)cc1 | broth dilution | ATCC11632 | 18 h | 16 µg/mL |
| O=C(CCCCCC[P+](c1ccccc1)(c1ccccc1)c1ccccc1)Nc1cc(O)c(O)c(O)c1.[Br-] | broth dilution | ATCC43300 MRSA | 18 h | 32 µg/mL |
| CCCC(=O)Oc1c(C)c(O)c(C(=O)/C=C/c2ccccc2)c(OC)c1C | broth dilution | ATCC25923 |  | > 5000 µg/mL |
| Cn1cnc2c(F)c(Nc3ccc(Br)cc3Cl)c(C(=O)NOCCO)cc21 |  | NCTC8325 |  | > 30 µM |
| CC(C)Oc1c(NC(=O)c2ccc(NC(=O)[C@H](CC(N)=O)NC(=O)c3ccc(NC(=O)c4ccc(C#N)c(Cl)c4)cc3)cc2)ccc(C(=O)Nc2ccc(C(=O)O)cc2)c1O |  | ATCC29213 |  | < 0.03 µg/mL |
| CN[C@H](CC(C)C)C(=O)N[C@H]1C(=O)N[C@@H](CC(N)=O)C(=O)N[C@H]2C(=O)N[C@H]3C(=O)N[C@H](C(=O)N[C@H](C(=O)O)c4cc(O)cc(O)c4-c4cc3ccc4O)[C@H](O)c3ccc(c(Cl)c3)Oc3cc2cc(c3O[C@@H]2O[C@H](CO)[C@@H](O)[C@H](O)[C@H]2O[C@H]2C[C@](C)(N)[C@H](O)[C@H](C)O2)Oc2ccc(cc2Cl)[C@H]1O | broth dilution | MRSA |  | 0.5 µg/mL |
| O=C(O)CN1C(=O)/C(=C/c2ccc(-c3ccc(N(c4ccccc4)c4ccccc4)cc3)c3ccccc23)SC1=S | broth dilution | ATCC25923 |  | 1000 µg/mL |
| CC1(C)S[C@@H]2[C@H](NC(=O)COc3ccccc3)C(=O)N2[C@H]1C(=O)O | broth dilution | ATCC25923 | 18 h | 2 µg/mL |
| C[C@@H](O)[C@H]1C(=O)N2C(C(=O)O)=C(S[C@H]3C[C@@H](C(=O)N4CC[C@H](NC(=O)CNC(=N)N)C4)N(C)C3)[C@H](C)[C@H]12 |  | MRSA |  | 8 µg/mL |
| O=C1NC(=S)N/C1=C\c1c2ccccc2c(-c2ccc(N(c3ccccc3)c3ccccc3)cc2)c2ccccc12 | broth dilution | ATCC6538 |  | > 1000 µg/mL |
| CC(C)Oc1c(NC(=O)c2ccc(NC(=O)[C@H](CC(N)=O)NC(=O)c3ccc(NC(=O)c4ccc(C#N)cc4)cc3)cc2)ccc(C(=O)NC2CCNCC2)c1O |  | ATCC29213 |  | > 64 µg/mL |
| CN(C)[C@@H]1C(O)=C(C(N)=O)C(=O)[C@@]2(O)C(O)=C3C(=O)c4c(O)cccc4[C@@](C)(O)[C@H]3C[C@@H]12 |  | 147 | clinical isolate | ≤ 0.1 µM |
| CN(C)c1ccc(-c2nc3ncc(Cl)c(N4CCN(CC(=O)Nc5nccs5)CC4)c3[nH]2)cc1 |  | NCTC8325 |  | > 30 µM |
| C/C=C(\C)c1cc(OC(=O)c2c(C)c(Cl)c(O)c(Cl)c2O)c(C)c(O)c1C(=O)O | broth dilution | 16339 |  | > 64 µg/mL |
| O=C(O)c1cc(Br)c(O)c(Br)c1 |  |  |  | > 128 µg/mL |
| CNc1cccc2cc(C(=O)Nc3ccc(C(=O)O)cc3)c(=O)[nH]c12 |  | ATCC29213 |  | 16 µg/mL |
| Oc1cccc(-c2nc3ccccc3[nH]2)c1 | broth dilution | ATCC29213 MSSA |  | 64 µg/mL |
| O=C(O)CN1C(=O)/C(=C/c2c3ccccc3c(-c3ccc(N(c4ccccc4)c4ccccc4)cc3)c3ccccc23)SC1=S | broth dilution | ATCC43300 |  | > 1000 µg/mL |

| SMILES | test | system | conditions | MIC |
| --- | --- | --- | --- | --- |
| CNC(=O)c1cc(Oc2ccc(NC(=O)Nc3ccc(C)cc3)cc2)ccn1 |  | NCTC8325 |  | > 100 µM |
| COc1cc(OC)c2cc(C(=O)NCc3ccc(C)cc3)cc(O)c2c1 | broth dilution | ATCC29213 MSSA |  | 32 µg/mL |
| C=CCn1c(-c2ccc([N+](=O)[O-])cc2)nc2ccc(C)cc21 | broth dilution | ATCC29213 MSSA |  | 32 µg/mL |
| O=C(COC(=O)c1n[nH]c2ccccc12)Nc1ccc(N2CCCCC2)cc1 |  |  |  | > 128 µg/mL |
| O=C1NN=C(N=Cc2ccccc2)C1=NNn1c(-c2ccccc2)nc2ccccc2c1=O | broth dilution |  | 24 h | 57.1 µM |
| COc1ncc(-c2ccc3nccc(-c4ccnnc4)c3c2)cc1NS(=O)(=O)c1ccc(F)cc1F |  | NCTC8325 |  | > 30 µM |
| O=C1NC(=S)N/C1=C\c1ccc(-c2ccc(N(c3ccccc3)c3ccccc3)cc2)cc1 | broth dilution | ATCC6538 |  | > 1000 µg/mL |
| COc1cccc(NCc2ccc(Oc3ccccn3)cc2)c1 |  |  |  | 1.6 µg/mL |
| CC(C)Oc1c(NC(=O)c2ccc(NC(=O)[C@H](CC(N)=O)NC(=O)c3ccc(NC(=O)c4ccc([N+](=O)[O-])cc4)cc3)cc2)ccc(C(=O)Nc2ccc(C(=O)O)c(F)c2)c1O |  | ATCC29213 |  | 2 µg/mL |
| C=CCn1c(-c2ccc(Cl)cc2)nc2ccccc21 | broth dilution | ATCC29213 MSSA |  | 64 µg/mL |
| CC1=NN(CNc2ccccc2)C(=O)C1=NNn1c(-c2ccccc2)nc2ccccc2c1=O | broth dilution |  | 24 h | 221 µM |
| Cc1cc(/C=C2\Sc3ccccc3N2CCCN2CCC(C)CC2)c2ccccc2[n+]1C.[I-] | broth dilution | ATCCBAA44 |  | 1 µg/mL |
| O=C(O)c1cn(C2CC2)c2cc(N3CCNCC3)c(F)cc2c1=O | broth dilution | ATCC11632 | 18 h | < 5 µg/mL |
| Cc1ccc2nc(-c3ccccc3O)[nH]c2c1 | broth dilution | ATCC29213 MSSA |  | 128 µg/mL |
| CC(C)Oc1c(NC(=O)c2ccc(NC(=O)[C@H](CC(N)=O)NC(=O)c3ccc(NC(=O)c4ccc(NC(N)=O)cc4)cc3)cc2)ccc(C(=O)Nc2ccc(C(=O)O)cc2)c1O |  | ATCC29213 |  | 64 µg/mL |
| OC(Cn1cncn1)(Cn1cncn1)c1ccc(F)cc1F | broth dilution | MB2865 |  | > 128 µg/mL |
| CC(C)Oc1c(N)ccc(C(=O)Nc2ccc(C(=O)N[C@@H](CC(N)=O)C(=O)Nc3ccc(C(=O)Nc4ccc(C(=O)Nc5ccc(C(=O)O)cc5)c(O)c4OC(C)C)cc3)cc2)c1O |  | ATCC29213 |  | > 64 µg/mL |
| Cc1ccc2cccc(C(=O)O)c2c1 |  |  |  | > 128 µg/mL |
